Shown are actives, neighbours in structure and some others; about 4.1% of the full set was active somewhere.
KCNQ1 pot: potentiates or activates the human KCNQ1 potassium channel. P51787. CHO-K1 KCNQ1, thallium flux FluxOR fluorescence; active compounds read high. B-score at 10 µM. hit rate 0.35% among 310,000;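 active means fluorescence ratio B-score, a plate-corrected score, at least three library SD, with initial intensity B-score within 5 SD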
Target sequence (P51787 whole entry, looked up): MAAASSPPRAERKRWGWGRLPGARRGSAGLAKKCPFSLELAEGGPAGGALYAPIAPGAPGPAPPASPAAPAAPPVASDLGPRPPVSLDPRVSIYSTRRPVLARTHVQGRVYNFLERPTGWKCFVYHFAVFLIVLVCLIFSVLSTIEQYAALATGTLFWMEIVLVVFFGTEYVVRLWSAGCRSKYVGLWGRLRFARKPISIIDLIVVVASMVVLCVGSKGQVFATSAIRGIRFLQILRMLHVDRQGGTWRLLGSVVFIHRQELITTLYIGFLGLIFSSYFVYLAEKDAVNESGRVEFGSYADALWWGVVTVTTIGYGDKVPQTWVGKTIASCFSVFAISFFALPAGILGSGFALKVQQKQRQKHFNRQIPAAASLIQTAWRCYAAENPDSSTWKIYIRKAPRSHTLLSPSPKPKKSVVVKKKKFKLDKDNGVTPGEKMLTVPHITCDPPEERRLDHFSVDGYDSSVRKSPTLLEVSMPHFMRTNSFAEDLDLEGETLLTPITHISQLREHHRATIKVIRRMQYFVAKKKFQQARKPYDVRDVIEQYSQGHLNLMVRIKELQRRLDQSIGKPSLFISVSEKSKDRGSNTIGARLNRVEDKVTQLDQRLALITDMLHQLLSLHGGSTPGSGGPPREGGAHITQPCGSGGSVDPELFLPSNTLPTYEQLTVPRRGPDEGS
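assay system = KCNQ1-transfected CHO-K1 cells | medium = assay buffer with matched DMSO | probe or stimulus = depolarizing K+/Tl+ stimulus, K2SO4 and Tl2SO4 each 12.5 mM in 5x stock | dosing = single dose | incubation = dye 90 min, compound 20 min, room temperature | detection = kinetic FluxOR fluorescence, 10 s baseline plus 110 s post-stimulus | evaluation = ratio B score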
KCNK9 inh: blocks the human KCNK9 two-pore domain potassium channel; HEK293 KCNK9, FluxOR thallium flux fluorescence; active compounds read low; Q9NPC2; hit rate 1.2% among 310,000; B-score at 10 µM;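 active means ratio B-score over 3 SD below the library mean, with starting fluorescence within 5 SD of its mean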;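 further: negative B-score means less thallium flux so channel inhibition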
KCNK3 inh: human KCNK3 channel inhibition, primary screen; O14649; CHO-KCNK3 thallium flux, FluxOR fluorescence; active compounds read low; B-score at 10 µM; hit rate 0.84% among 340,000; AID 602410;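 active means B-score under library mean minus 4 SD, starting fluorescence ratio at most library mean plus 5 SD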;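 further: more negative B-score means stronger inhibition of thallium flux through KCNK3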
KCC2 mod: modulates chloride dependent transport by human KCC2; Q9H2X9; KCC2 cells, thallium flux FluoZin-2 fluorescence; B-score of Tl+ flux slope (higher = more flux/activation; lower = inhibition) at 10 µM; hit rate 2.2% among 190,000;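 active means thallium flux slope and its plate-corrected score both differing from the plate sample mean at a set confidence after two filtering rounds, in either direction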;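 further: slope of fluorescence scaled to starting intensity during 10 to 20 s after thallium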
hERG rescue: hERG (human) protection from proarrhythmic block | activation (rescue from dofetilide block), less the hit threshold, % at 10 µM | hit rate 0.51% among 310,000 | CHO-hERG, FluxOR thallium flux, dofetilide IC70 present;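 active means activation above the mean of controls blocked by dofetilide plus 5 SD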;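 further: thallium influx through hERG after potassium depolarization seen as dye fluorescence rise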
KCNQ1 block: inhibitors of human KCNQ1 potassium channel | P51787 | CHO-K1 KCNQ1, FluxOR thallium flux fluorescence; active compounds read high | B-score at 10 µM | hit rate 1.3% among 310,000;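 active means compounds whose thallium flux B-score, printed positive for inhibition, exceeds three library SD while starting fluorescence stays within three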;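 further: channel opened by potassium depolarization with thallium stimulus after 20 min compound exposure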
KCNK3 confirm: human KCNK3 channel inhibition, confirmation assay. ratio percent of control, % at 10 µM. CHO-KCNK3 thallium flux, FluxOR fluorescence; 0% buffer, 100% carvedilol maximal block. hit rate 99% among 2,400. shares compounds with KCNK3 inh;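 active means ratio percent of control, averaged over triplicates, above buffer control mean plus 5 SD, cut at about 64% in these data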;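 further: ratio is the fluorescence rise from min to max over baseline after thallium stimulus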
KCNK3 noninduced: activity in cells without induced KCNK3 expression | shares compounds with KCNK3 inh | thallium flux ratio (lower = more inhibition) at 10 µM | non-induced KCNK3 parental cells, FluxOR thallium flux; active compounds read low | hit rate 40% among 2,400;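 active means thallium flux ratio, averaged over three wells, more than 5 SD below the buffer control mean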;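 further: host cells are CHO cells without KCNK3 induction; ratio is peak minus trough fluorescence over baseline then normalized to buffer controls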
* = called active by the depositor; i = inactive; x = no result shown.

SMILES | KCNQ1 pot | KCNK9 inh | KCNK3 inh | KCC2 mod | hERG rescue | KCNQ1 block | KCNK3 confirm | KCNK3 noninduced
COc1ccc(Cl)cc1NC(=O)c1cccc([N+](=O)[O-])c1O | x | x | i | x | x | x | x | x
OC(COc1ccc(Br)cc1)CN1CCN(c2ccccc2)CC1 (stereo not drawn) | i | i | i | x | -6 | i | x | x
CCOC(=O)CNC(=O)C1c2ccccc2Oc2ccccc21 | i | i | -12* | x | -8 | i | 50* | i
CCOC(=O)C(Cc1ccc(O)c([N+](=O)[O-])c1)N1C(=O)c2ccccc2C1=O (stereo not drawn) | x | x | i | x | x | x | x | x
O=S(=O)(NC1CCCCC1N1CCCCC1)c1ccccc1 (stereo not drawn) | i | i | i | x | -2 | i | x | x
NS(=O)(=O)c1ccc(N=Nc2ccc(O)c3ncccc23)cc1 | i | i | i | x | 0 | i | x | x
C=C(C)[C@@H]1CC=C(CN2CCN(Cc3ccccc3)CC2)CC1 | i | i | i | x | -8 | i | x | x
COc1ccc(CN2CCN(CCc3ccccc3)C(CCO)C2)c(Cl)c1OC (stereo not drawn) | i | i | -9.9* | x | -3 | i | 85* | i
CN(C)c1ccc(/C=N/Nc2nncc3ccccc23)cc1 | i | i | i | x | -7 | i | x | x
Cc1cc([N+](=O)[O-])ccc1-c1ccc(/C=N/NC(=O)c2ccc(Br)o2)o1 | i | i | -9.4* | x | -1 | i | 105* | i
O=C(CCc1ccccc1)NC1(Cc2ccccc2)CCN(CCCc2ccccc2)C1=O (stereo not drawn) | x | x | i | x | x | x | x | x
Cc1csc(NC(=O)CSc2ncnc3ccccc23)n1 | i | i | i | x | -10 | i | x | x
C[n+]1c(-c2ccc(C=NNC(=O)c3ccc(C(=O)NN=Cc4ccc(-c5cn6ccccc6[n+]5C)cc4)cc3)cc2)cn2ccccc21 | x | x | i | x | x | x | x | x
CCn1c(SCC(=O)Nc2oc(-c3ccccc3)c(-c3ccccc3)c2C#N)nnc1-c1ccncc1 | i | i | -9.3* | -2 | -11 | i | 118* | 0.14*
C/C(=N\NC(=O)c1ccc(O)cc1)c1cccc(NC(=O)c2ccccc2C)c1 | i | i | i | x | 0 | i | x | x
COc1ccc(NC(=S)NCCc2ccccc2)c(C)c1 | i | i | i | x | -5 | i | x | x
CCCOC(=O)/C(=C\C=C\c1ccco1)NC(=O)c1ccccc1 | i | i | -10* | -3.2 | -18 | i | 107* | 0.15*
Cc1nn(Cc2ccc(Cl)cc2)c(C)c1NC(=O)c1noc2c1CCc1ccccc1-2 | i | i | -8.7* | -0.17 | -8 | i | 117* | i
COc1ccc(Br)cc1CN(C)CC(=O)NCCc1ccccc1 | i | i | -10* | -0.47 | -11 | i | 102* | i
CCc1cc2c(=O)n(Cc3ccco3)c(SCC(=O)N(C)C3CCS(=O)(=O)C3)nc2s1 (stereo not drawn) | i | i | -9.9* | 0.18 | -17 | i | 100* | i
CC(=O)Nc1ccc(NC(=S)Nc2ccccc2)cc1 | i | i | i | x | -9 | i | x | x
CC(=O)NC(=S)Nc1sc2c(c1C#N)CCCCC2 | i | i | i | -0.39 | -14 | i | x | x
O=C(OCC(=O)N1CCCC1=O)c1ccc(Cl)cc1[N+](=O)[O-] | i | i | i | x | -10 | i | x | x
O=C(c1ccccc1)C1CCN(c2ncccc2[N+](=O)[O-])CC1 | i | i | -8.8* | -1.4 | -10 | i | 85* | i
Cn1cncc1C#Cc1ccc2c(=O)c3ccccc3oc2c1 | x | x | i | x | x | x | x | x
SMILES | KCNQ1 pot | KCNK9 inh | KCNK3 inh | KCC2 mod | hERG rescue | KCNQ1 block | KCNK3 confirm | KCNK3 noninduced
C=CCc1ccc(OCC(O)CN2CCc3ccccc3C2)c(OC)c1 (stereo not drawn) | i | i | -9* | x | -11 | i | 103* | 0.14*
CCOC(=O)CNC(=S)N(Cc1ccco1)Cc1ccccc1Cl | i | i | -10* | x | -7 | i | 124* | i
CN(C)c1ccc(C=c2c3ccccc3n3c2c2c([n+]3C)CCCC2)cc1 | x | x | -13* | x | x | x | 171* | 0.071*
C/C(=N\OC(=O)NC1CCCCC1)c1sc(-c2ccccc2)nc1C | i | i | -11* | -0.087 | -12 | i | 113* | 0.14*
Cc1ccc(SCCNC(=O)/C=C/c2ccccc2Cl)cc1 | i | i | -14* | x | -13 | i | 123* | 0.13*
COc1ccc(CCNc2ncnc3c2oc2ccccc23)cc1OC | i | i | i | x | -24 | i | x | x
Cc1cc(C)c(NC(=O)/C(=C/c2ccco2)c2ccccc2)c(C)c1 | i | i | -9* | -2.3 | -3 | i | 108* | i
C(=Cc1c[nH]c2ccccc12)c1nccc2ccccc12 | x | x | -14* | x | x | x | 167* | 0.044*
Cc1ccc(S(=O)(=O)NCCC2(C(C)C)CCOC(C)(C)C2)cc1 (stereo not drawn) | i | i | i | -0.66 | -8 | i | x | x
CCN1/C(=C\C(=S)Nc2ccccc2)Sc2ccccc21 | i | i | -9.8* | -0.44 | -14 | i | 110* | i
CC(C)Cc1nnc(NC(=O)c2ccc(S(=O)(=O)N3CCCC3)cc2)s1 | x | x | i | x | x | x | x | x
Cc1ccc(NC(=O)c2cc(S(=O)(=O)N3CCOCC3)ccc2Cl)cc1S(=O)(=O)N1CCOCC1 | x | x | i | x | x | x | x | x
COc1cccc(NC(=O)COC(=O)c2c3c(nc4ccccc24)CCC(C)C3)c1 (stereo not drawn) | i | i | -10* | -1.4 | -22 | i | 96* | i
COc1ccc2c(C)cc(N3CCN(c4ccc(F)cc4)CC3)nc2c1 | i | i | -9.5* | 0.1 | -4 | i | 114* | i
S=C(Nc1ccccc1)Nc1nc2ccccc2n1CCOc1ccc(Cl)cc1 | i | i | i | 3.1 | 0 | i | x | x
Cc1noc(C)c1S(=O)(=O)Nc1ccc2c(c1)C(=O)N([C@H](C)CO)C[C@H](C)[C@@H](CN(C)C(=O)Nc1ccc3c(c1)OCO3)O2 | x | x | i | x | x | x | x | x
Cc1ccc(OCc2cccc(S(=O)(=O)N(C)C)c2)c([N+](=O)[O-])n1 | i | i | i | x | -7 | i | x | x
O=C(Nc1ccccc1N1CCOCC1)C1(c2ccc(Cl)cc2)CCC1 | i | i | -11* | -0.049 | -12 | i | 100* | i

High-throughput results: PubChem BioAssay, several laboratories
